By IC50 is commonly meant the concentration needed to halve the response being measured. In general, Ki refers to a dissociation constant, usually derived from enzyme kinetics or from competition with a known ligand. For orientation: inhibition means how much of the control response was suppressed. Read a high inhibition as a response far below the control.

Consider two compounds from ChEMBL document CHEMBL1177669, “Synthesis and biological study of 3-(phenylsulfonyl)thieno[2,3-e][1,2,3]triazolo[1,5-a]pyrimidines as potent and selective serotonin 5-HT6 receptor antagonists” (Bioorg Med Chem, 2010).

Each structure is given as a SMILES string.

Data set [1] has as its target T1, 5-hydroxytryptamine receptor 6 (Homo sapiens, UniProt P50406). Nature of the data set: Antagonist activity at human recombinant 5HT6 receptor expressed in HEK293 cells assessed as inhibition of serotonin-induced cAMP production. The format is functional, cell-based. The method, boiled down:
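HEK293 cells stably expressing recombinant human 5-HT6R, stimulated with serotonin. cAMP from adenylyl cyclase measured by LANCE. Compounds screened at 5 and 10 μM. IC50 determined for compounds giving more than 50% inhibition of cAMP synthesis at 5 μM.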
On the technique in general: Cyclic AMP is a second messenger, typically raised through Gs and lowered through Gi signalling.

Data set [2] concerns the target T1, 5-hydroxytryptamine receptor 6. Nature of the data set: Binding affinity to human recombinant 5HT6 receptor expressed in HEK293 cells by radioligand displacement assay. The format is cell-based. The method, boiled down:
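Competitive radioligand binding at the 5-HT6 receptor, run by MDS Pharma Services as part of a serotonin receptor panel. IC50 and Ki values derived.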
On the technique in general: Displacement assays read how much labelled ligand stays bound in the presence of the test substance.

Data set [3] has as its target T2, 5-hydroxytryptamine receptor 1A (Homo sapiens) (UniProt P08908).
T2 sequence (whole entry): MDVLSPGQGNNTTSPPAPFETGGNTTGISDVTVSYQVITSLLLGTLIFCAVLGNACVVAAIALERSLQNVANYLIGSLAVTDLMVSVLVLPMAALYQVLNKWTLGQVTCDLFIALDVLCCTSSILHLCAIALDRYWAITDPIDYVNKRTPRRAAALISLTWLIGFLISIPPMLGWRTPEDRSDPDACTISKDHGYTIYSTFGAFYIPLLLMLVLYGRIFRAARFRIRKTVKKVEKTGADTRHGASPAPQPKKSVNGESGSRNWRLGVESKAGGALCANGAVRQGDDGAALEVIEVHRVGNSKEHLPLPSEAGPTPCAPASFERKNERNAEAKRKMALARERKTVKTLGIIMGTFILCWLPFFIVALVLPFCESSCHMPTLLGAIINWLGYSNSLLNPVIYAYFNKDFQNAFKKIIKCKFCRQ
The data set is described as follows: Binding affinity to 5HT1A receptor at 1 uM by radioligand displacement assay. The method, boiled down: (§1)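 Competitive radioligand binding run by MDS Pharma Services on a serotonin receptor panel. Test compound at 1 µM. Read-out is % displacement of radioligand from each receptor complex.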

Data set [4] has as its target 5-hydroxytryptamine receptor 1B (Homo sapiens) (UniProt P28222). Nature of the data set: Binding affinity to 5HT1B receptor at 1 uM by radioligand displacement assay. The method, boiled down:
as §1

In data set [5] the target is 5-hydroxytryptamine receptor 2A (Homo sapiens) (UniProt P28223). Nature of the data set: Binding affinity to 5HT2A receptor at 1 uM by radioligand displacement assay. The method, boiled down: as §1
Sequence of 5-hydroxytryptamine receptor 2A (Homo sapiens) (P28223 whole entry): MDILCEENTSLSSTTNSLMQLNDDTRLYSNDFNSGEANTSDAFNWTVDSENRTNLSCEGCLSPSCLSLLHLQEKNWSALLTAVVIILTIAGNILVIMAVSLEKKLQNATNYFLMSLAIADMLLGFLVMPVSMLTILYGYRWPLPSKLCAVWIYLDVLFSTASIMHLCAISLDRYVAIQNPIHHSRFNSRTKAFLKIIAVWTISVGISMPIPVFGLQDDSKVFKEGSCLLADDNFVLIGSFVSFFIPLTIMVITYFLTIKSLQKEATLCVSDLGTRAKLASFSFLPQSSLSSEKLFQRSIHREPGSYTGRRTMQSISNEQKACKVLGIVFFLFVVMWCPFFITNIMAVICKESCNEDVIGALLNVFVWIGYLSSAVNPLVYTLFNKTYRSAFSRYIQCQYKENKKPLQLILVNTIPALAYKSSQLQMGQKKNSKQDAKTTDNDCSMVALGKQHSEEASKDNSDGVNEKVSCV
The target in data set [6] is 5-hydroxytryptamine receptor 2B (Homo sapiens) (UniProt P41595). The data set is described as follows: Binding affinity to 5HT2B receptor at 1 uM by radioligand displacement assay. The method, boiled down: as §1
Sequence of 5-hydroxytryptamine receptor 2B (Homo sapiens) (P41595 whole entry): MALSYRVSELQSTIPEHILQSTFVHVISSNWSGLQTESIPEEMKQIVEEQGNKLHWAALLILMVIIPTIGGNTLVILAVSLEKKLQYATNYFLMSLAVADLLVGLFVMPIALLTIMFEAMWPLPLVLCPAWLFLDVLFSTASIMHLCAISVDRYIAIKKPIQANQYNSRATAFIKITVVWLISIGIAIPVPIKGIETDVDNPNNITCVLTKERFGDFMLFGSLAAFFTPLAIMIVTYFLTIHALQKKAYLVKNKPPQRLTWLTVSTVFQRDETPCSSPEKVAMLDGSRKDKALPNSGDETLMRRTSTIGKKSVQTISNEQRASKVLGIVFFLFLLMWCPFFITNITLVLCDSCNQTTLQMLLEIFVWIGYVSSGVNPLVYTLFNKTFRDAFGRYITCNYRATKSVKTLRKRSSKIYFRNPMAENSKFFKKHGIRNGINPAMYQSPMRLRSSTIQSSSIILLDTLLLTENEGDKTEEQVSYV
Data set [7] addresses T3, 5-hydroxytryptamine receptor 2C (Homo sapiens) (UniProt P28335).
T3 sequence (whole entry): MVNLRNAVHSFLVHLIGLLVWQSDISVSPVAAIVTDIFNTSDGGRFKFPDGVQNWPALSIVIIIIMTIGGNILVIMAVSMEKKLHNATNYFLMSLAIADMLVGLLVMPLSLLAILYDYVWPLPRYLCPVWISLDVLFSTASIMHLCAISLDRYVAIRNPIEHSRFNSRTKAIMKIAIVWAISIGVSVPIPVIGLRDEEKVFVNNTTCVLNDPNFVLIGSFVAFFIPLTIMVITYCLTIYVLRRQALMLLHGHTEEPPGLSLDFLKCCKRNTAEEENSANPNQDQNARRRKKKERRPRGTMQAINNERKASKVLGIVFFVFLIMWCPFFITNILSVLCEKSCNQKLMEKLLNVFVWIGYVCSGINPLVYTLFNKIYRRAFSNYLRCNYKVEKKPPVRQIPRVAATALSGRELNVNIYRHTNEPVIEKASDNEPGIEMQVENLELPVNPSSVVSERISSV
Nature of the data set: Binding affinity to 5HT2C receptor at 1 uM by radioligand displacement assay. The method, boiled down: as §1

For data set [8], the target named is T4, 5-hydroxytryptamine receptor 3A (Homo sapiens) (UniProt P46098).
T4 sequence (whole entry): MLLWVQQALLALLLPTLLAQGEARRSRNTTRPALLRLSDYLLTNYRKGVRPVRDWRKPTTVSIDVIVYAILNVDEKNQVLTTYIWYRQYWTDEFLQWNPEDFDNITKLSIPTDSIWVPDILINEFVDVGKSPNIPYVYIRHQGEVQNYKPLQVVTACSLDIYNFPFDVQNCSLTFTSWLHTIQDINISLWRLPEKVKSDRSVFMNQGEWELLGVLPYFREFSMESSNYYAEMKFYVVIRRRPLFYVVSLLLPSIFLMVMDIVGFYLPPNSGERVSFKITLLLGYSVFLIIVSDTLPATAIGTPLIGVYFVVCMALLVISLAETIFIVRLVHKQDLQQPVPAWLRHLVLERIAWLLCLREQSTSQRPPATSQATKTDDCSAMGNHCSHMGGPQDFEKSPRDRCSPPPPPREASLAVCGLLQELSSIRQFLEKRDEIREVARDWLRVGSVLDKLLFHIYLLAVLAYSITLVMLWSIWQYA
The data set is described as follows: Binding affinity to 5HT3 receptor at 1 uM by radioligand displacement assay. The method, boiled down: as §1

The target of data set [9] is 5-hydroxytryptamine receptor 4 (Homo sapiens) (UniProt Q13639). Nature of the data set: Binding affinity to 5HT4 receptor at 1 uM by radioligand displacement assay. The method, boiled down: as §1
Sequence of 5-hydroxytryptamine receptor 4 (Homo sapiens) (Q13639 whole entry): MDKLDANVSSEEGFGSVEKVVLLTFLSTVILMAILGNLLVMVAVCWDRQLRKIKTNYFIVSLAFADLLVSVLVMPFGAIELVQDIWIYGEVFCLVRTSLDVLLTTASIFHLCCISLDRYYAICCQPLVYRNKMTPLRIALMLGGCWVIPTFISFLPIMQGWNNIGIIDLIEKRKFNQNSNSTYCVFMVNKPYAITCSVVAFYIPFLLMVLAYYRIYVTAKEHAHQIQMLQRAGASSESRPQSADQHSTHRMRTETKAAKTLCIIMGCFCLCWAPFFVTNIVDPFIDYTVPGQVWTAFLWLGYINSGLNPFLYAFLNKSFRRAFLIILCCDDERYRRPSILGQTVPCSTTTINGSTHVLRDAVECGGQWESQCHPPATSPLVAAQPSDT
In data set [10] the target is 5-hydroxytryptamine receptor 7 (Homo sapiens) (UniProt P34969). Nature of the data set: Binding affinity to 5HT7 receptor at 1 uM by radioligand displacement assay. The method, boiled down:
as §1

Data set [11] has as its target T5, hERG (KCNH2) (Homo sapiens, UniProt Q12809). The data set is described as follows: Inhibition of human ERG at 15 uM by patch clamp assay. The method, boiled down: (§2)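 hERG potassium channel inhibition measured by patch clamp, performed by MDS Pharma Services. Read-out is % inhibition at a single test concentration.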
The target in data set [12] is T1, 5-hydroxytryptamine receptor 6. The data set is described as follows: Binding affinity to human recombinant 5HT6 receptor expressed in HEK293 cells at 1 uM by radioligand displacement assay. The format is cell-based. The method, boiled down:
as §1

Data set [13] has as its target T5, hERG (KCNH2). The data set is described as follows: Inhibition of human ERG at 30 uM by patch clamp assay. The method, boiled down: as §2
Background: Patch clamp records ionic current or voltage across a cell membrane.

T1 sequence (P50406 whole entry): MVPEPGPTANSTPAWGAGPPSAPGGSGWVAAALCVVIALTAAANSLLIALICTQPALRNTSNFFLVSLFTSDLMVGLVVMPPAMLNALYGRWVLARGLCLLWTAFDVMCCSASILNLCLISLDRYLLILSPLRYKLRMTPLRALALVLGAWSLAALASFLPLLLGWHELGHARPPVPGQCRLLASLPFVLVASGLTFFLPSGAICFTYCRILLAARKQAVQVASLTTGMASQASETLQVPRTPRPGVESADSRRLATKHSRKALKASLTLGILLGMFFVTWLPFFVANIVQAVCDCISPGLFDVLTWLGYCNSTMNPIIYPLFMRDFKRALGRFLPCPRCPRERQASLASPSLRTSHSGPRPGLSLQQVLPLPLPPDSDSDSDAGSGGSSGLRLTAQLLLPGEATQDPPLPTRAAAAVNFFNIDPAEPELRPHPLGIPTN
T5 sequence (Q12809 whole entry): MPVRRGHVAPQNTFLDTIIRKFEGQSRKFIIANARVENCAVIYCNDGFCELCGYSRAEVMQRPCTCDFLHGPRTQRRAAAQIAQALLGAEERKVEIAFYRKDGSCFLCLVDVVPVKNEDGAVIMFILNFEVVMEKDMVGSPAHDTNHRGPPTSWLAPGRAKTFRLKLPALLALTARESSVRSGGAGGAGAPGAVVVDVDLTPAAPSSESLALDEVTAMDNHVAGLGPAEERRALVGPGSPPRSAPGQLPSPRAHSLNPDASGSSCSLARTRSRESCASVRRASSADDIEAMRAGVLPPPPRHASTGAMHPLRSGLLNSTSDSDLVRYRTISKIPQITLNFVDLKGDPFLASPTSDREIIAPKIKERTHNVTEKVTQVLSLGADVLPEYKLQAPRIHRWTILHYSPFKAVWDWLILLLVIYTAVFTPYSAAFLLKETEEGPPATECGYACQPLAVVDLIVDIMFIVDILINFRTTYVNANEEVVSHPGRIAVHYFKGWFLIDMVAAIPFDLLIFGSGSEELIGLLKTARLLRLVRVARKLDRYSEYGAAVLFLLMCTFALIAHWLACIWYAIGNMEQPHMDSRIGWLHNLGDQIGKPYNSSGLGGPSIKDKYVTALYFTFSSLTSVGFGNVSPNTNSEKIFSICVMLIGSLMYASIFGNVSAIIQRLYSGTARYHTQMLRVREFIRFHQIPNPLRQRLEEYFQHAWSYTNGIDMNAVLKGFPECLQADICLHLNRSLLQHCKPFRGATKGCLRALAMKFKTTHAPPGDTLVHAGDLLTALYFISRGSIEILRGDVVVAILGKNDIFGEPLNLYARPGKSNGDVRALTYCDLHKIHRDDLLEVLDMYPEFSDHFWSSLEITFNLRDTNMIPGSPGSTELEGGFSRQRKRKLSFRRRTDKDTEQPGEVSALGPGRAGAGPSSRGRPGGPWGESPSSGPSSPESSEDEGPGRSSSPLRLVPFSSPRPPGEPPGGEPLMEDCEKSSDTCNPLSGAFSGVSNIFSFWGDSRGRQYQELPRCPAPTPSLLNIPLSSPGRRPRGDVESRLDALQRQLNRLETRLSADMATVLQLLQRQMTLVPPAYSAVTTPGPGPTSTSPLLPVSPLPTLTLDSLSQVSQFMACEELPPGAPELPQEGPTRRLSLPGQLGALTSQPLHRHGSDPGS
Sequence of 5-hydroxytryptamine receptor 7 (Homo sapiens) (P34969 whole entry): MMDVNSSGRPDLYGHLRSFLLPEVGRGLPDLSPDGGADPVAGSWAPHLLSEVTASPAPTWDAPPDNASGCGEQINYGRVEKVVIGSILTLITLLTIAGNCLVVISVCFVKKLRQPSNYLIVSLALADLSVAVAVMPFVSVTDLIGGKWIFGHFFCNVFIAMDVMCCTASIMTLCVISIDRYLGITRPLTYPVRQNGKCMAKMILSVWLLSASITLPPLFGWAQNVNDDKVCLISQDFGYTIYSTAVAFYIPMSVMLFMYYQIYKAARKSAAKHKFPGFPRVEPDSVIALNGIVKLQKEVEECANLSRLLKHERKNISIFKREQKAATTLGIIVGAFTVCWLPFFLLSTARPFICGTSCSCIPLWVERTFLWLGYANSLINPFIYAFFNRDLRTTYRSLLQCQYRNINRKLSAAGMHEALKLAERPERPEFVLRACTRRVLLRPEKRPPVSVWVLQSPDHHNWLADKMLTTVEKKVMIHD
Sequence of 5-hydroxytryptamine receptor 1B (Homo sapiens) (P28222 whole entry): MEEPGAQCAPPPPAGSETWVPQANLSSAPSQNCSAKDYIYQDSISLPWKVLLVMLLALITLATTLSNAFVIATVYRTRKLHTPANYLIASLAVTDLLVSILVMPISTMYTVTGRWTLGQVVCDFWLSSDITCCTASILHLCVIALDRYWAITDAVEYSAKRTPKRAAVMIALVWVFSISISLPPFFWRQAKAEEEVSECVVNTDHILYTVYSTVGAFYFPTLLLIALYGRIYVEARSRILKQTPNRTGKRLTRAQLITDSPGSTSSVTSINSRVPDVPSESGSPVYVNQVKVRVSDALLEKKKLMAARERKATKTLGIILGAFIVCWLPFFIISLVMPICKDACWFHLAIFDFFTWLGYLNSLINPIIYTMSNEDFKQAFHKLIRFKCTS

Consider `CN(Cc1ccccc1)c1nc2c(S(=O)(=O)c3ccccc3)nnn2c2ccsc12`, for which the values for the IC50 in [1] and in [2] were 170 nM and 5 nM, respectively. The Ki in data set [2] was 2.3 nM. Also, the Activity in data set [3] is 2%; in data set [4], 1%; in data set [5], 15%; in data set [6] it was 12%; in [7] it was 2%; in [8] it was -7%. In addition, the Activity in data set [9] was 33%; in [10], -2%; in data set [12], 103%. Moreover, in [11], the inhibition at 15 µM turned out to be 20%.
Take `CN(Cc1ccccc1)c1nc2c(S(=O)(=O)c3cccc(Cl)c3)nnn2c2ccsc12`: the half-inhibitory concentration (IC50) in data set [1] worked out at 920 nM; in data set [2], 7.5 nM. Besides, in data set [2], the Ki is 3.5 nM. Further, the Activity in data set [3] is 9%; in data set [4], 3%; in data set [5], 50%; in data set [6] it was 46%; in [7], 15%; in data set [8], -3%. Further, the Activity is 41% in data set [9], 6% in [10] and 106% in data set [12]. The compound further showed an inhibition at 30 µM in data set [13] of 20%.
